# Data from ChEMBL document CHEMBL2331294, “Anti-inflammatory diterpenoids from Croton tonkinensis” (J Nat Prod, 2013).
# How the values were obtained:
# [1] = Antiinflammatory activity in FMLP/CB activated human neutrophils assessed as inhibition of elastase release at 10 uM; assay type: functional; conditions: Neutrophil
# Outline: (§1)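 Neutrophils from healthy donor blood (dextran sedimentation, Ficoll 1.077 g/mL, hypotonic lysis), held in Ca2+-free HBSS pH 7.4 at 4 °C. Cells (6 × 10^5/mL) with MeO-Suc-Ala-Ala-Pro-Val-p-nitroanilide 100 μM, equilibrated 37 °C 2 min, drug or 0.1% DMSO 5 min, then 100 nM FMLP plus 0.5 μg/mL cytochalasin B. A405 monitored continuously; expressed relative to drug-free activated control; n = 3−4.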
# [2] = Antiinflammatory activity in FMLP/CB activated human neutrophils assessed as inhibition of superoxide generation at 10 uM by ferricytochrome c reduction based spectrophotometry; assay type: functional; conditions: Neutrophil
# Outline: (§2)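 Human donor neutrophils (6 × 10^5 cells/mL) with 0.5 mg/mL ferricytochrome c and 1 mM Ca2+, equilibrated 37 °C 2 min, then drug or 0.1% DMSO vehicle 5 min. Activated with 100 nM FMLP after 1 μg/mL cytochalasin B preincubation, 3 min. A550 followed continuously with stirring. Superoxide from SOD (100 U/mL)-inhibitable difference, ε = 21.1/mM/10 mm; n = 3−4.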
# [3] = Antiinflammatory activity in FMLP/CB activated human neutrophils assessed as inhibition of superoxide generation by ferricytochrome c reduction based spectrophotometry; assay type: functional, cell-based, Neutrophil; outline: as §2
# [4] = Antiinflammatory activity in FMLP/CB activated human neutrophils assessed as inhibition of elastase release; assay type: functional, cell-based, Neutrophil; outline: as §1
# [5] = Homo sapiens, Neutrophil, read-out: IC50
Structure (SMILES),"IC50 [3, 5]","IC50 [4, 5]",inhibition at 10 µM [1],further results
CC(=O)OC[C@@]1(C)CCC[C@]2(C)[C@@H]1C[C@H](O)[C@@]13C[C@@H](CC[C@@H]21)[C@H](C)C3=O,,,-0.19%,inhibition at 10 µM [2]: 40.4%
C=C1C[C@@]23CC[C@H]4[C@@](C)(CCC[C@]4(C)C(=O)O)[C@@H]2[C@H](OC(C)=O)C[C@H]1C3,4120 nM,2580 nM,,
C=C1C[C@]23C[C@@H]1CC[C@H]2[C@]1(C)CCC[C@](C)(COC(C)=O)[C@H]1C[C@H]3O,,,,IC50 ([3]; neutrophil): ND(Insoluble); IC50 ([4]; neutrophil): ND(Insoluble)
c1ccc2c(c1)[I+]c1ccccc1-2 [DIPHENYLENEIODONIUM],930 nM,,,
C=C1C(=O)[C@@]23[C@H](O)C[C@@H]4C(C)(C)CC[C@@H](OC(C)=O)[C@@]4(C)[C@@H]2CC[C@@H]1[C@H]3O,1940 nM,2480 nM,,
C=C1C(=O)[C@@]23[C@H](O)C[C@@H]4[C@@](C)(COC(C)=O)CCC[C@@]4(C)[C@@H]2CC[C@@H]1[C@H]3O,,,20.1%,inhibition at 10 µM [2]: 19%
C=C1C[C@]23C(=O)C[C@H]4C(C)(C)CCC[C@]4(C)[C@H]2CC[C@H]1[C@@H]3O [CROTONKININ A],,,-9.32%,inhibition at 10 µM [2]: 1.65%
C=C1C(=O)[C@@]23CC[C@@H]4[C@@](C)(CO)CCC[C@@]4(C)[C@@H]2CC[C@@H]1C3,,,18%,inhibition at 10 µM [2]: 29.9%
C=C1C(=O)[C@@]23CC[C@@H]4C(C)(C)CCC[C@@]4(C)[C@@H]2CC[C@H]1[C@H]3O,,,3.64%,inhibition at 10 µM [2]: 33.6%
C=C1C(=O)[C@@]23[C@@H]4CC5=C(C(=O)CC5(C)C)[C@@](C)(O4)[C@@H]2CC[C@@H]1[C@H]3O [CROTONKINENSIN A],2060 nM,1630 nM,,
C=C1C(=O)[C@@]23CC[C@H]4[C@@](C)(CCC[C@]4(C)C(=O)O)[C@@H]2CC[C@H]1C3,3270 nM,5560 nM,,
CC(=O)O[C@H]1C[C@@H]2C[C@]3(C=C2C=O)CC[C@H]2[C@@](C)(CCC[C@]2(C)C(=O)O)[C@H]13 [CROTONKININ C],4960 nM,,41.8%,
CC(=O)OC[C@@]1(C)CCC[C@]2(C)[C@@H]1CC[C@@]13C[C@@H](C[C@H](O)[C@H]12)C(C)(O)C3 (stereo partly specified) [CROTONKININ H],,,23.3%,inhibition at 10 µM [2]: -10.9%

# Continued, in another order:
"IC50 [3, 5]","IC50 [4, 5]",Structure (SMILES),inhibition at 10 µM [1],further results
1550 nM,2640 nM,C=C1C(=O)[C@]23C[C@H]1CC[C@H]2[C@]1(C)CCC[C@](C)(COC(C)=O)[C@H]1C[C@H]3O,,
2930 nM,,CC(=O)OC[C@@]1(C)CCC[C@]2(C)[C@@H]1CC[C@]13C=C(C(=O)O)[C@H](C[C@H](OC(C)=O)[C@H]12)C3 [CROTONKININ D],20.3%,
1960 nM,3220 nM,C=C1C(=O)[C@@]23[C@H](O)C[C@@H]4C(C)(C)CCC[C@@]4(C)[C@@H]2CC[C@@H]1[C@H]3O,,
3200 nM,4380 nM,CC(=O)O[C@@H]1C[C@@H]2C[C@@]3(C=C2C=O)CC[C@H]2[C@](C)(CO)CCC[C@]2(C)[C@@H]13 [CROTONKININ B],,
3950 nM,,C=C1C(=O)[C@]23C[C@@H]1CC[C@H]2[C@]1(C)CCC[C@](C)(CO)[C@H]1C[C@@H]3O,45.8%,
3110 nM,4660 nM,C=C1C(=O)[C@@]23CC[C@@H]4[C@@](C)(COC(C)=O)CCC[C@@]4(C)[C@@H]2[C@@H](OC(C)=O)C[C@@H]1C3 [CROTONKININ E],,
1740 nM,2230 nM,C=C1C(=O)[C@]23C[C@@H]1CC[C@H]2[C@]1(C)CCCC(C)(C)[C@H]1C[C@@H]3O,,
1120 nM,2360 nM,C=C1C(=O)[C@@]23[C@H](O)C[C@@H]4C(C)(C)CCC[C@@]4(C)[C@@H]2CC[C@H]1[C@H]3OC(C)=O,,
2880 nM,4440 nM,C=C1C(=O)[C@]23C[C@H]1CC[C@H]2[C@]1(C)CCC[C@](C)(COC(C)=O)[C@H]1C[C@H]3OC(C)=O [CROTONKININ F],,
1330 nM,1650 nM,C=C1C(=O)[C@]23C[C@@H]1C[C@@H](OC(C)=O)[C@H]2[C@]1(C)CCC[C@](C)(COC(C)=O)[C@H]1C[C@@H]3O,,
4760 nM,,CC(=O)OC[C@@]1(C)CCC[C@]2(C)[C@@H]1CC[C@]13CC(=O)[C@H](C[C@H](OC(C)=O)[C@H]12)C3 [CROTONKININ J],48.8%,
130 nM,240 nM,C=C1C(=O)[C@@]23CC[C@@H]4[C@@](C)(COC(C)=O)CCC[C@@]4(C)[C@@H]2CC[C@@H]1C3,,
4290 nM,,COCC1C(=O)[C@]23C[C@H]1CC[C@H]2[C@]1(C)CCC[C@](C)(COC(C)=O)[C@H]1C[C@H]3O (stereo partly specified) [CROTONKININ G],11.1%,
